From PubChem
An excerpt weighted towards active compounds, which were near 2.9% of everything screened.
Apaf1 inhib = inhibitors of human Apaf-1 apoptosome | O14727 | inhibition, % at 20 µM | actives 0.71% (n = 330,000) | reconstituted apoptosome caspase-3 activity, DEVD-Rh110 fluorescence; active = inhibition of at least 40% at 20 µM;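 note: plate controls were DMSO wells for no effect and DEVD-CHO caspase inhibitor wells for full effect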
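Material: reconstituted apoptosome with Apaf-1, cytochrome c, caspase-9, procaspase-3, dATP; medium: pH 7.5 Hepes buffer with CHAPS, BSA, DTT; also added: cytochrome c and DEVD-Rh110 substrate; timing: 30 min plus 50 min, RT; signal: Rh110 fluorescence intensity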
PfG6PD inh = PfG6PD (Plasmodium falciparum) enzyme inhibition; PfGluPho enzyme, NADPH resazurin-diaphorase fluorescence; actives 0.78% (n = 350,000); inhibition, % at 20 µM;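 active = inhibition reaching at least a set limit at 20 µM in the primary screen, cut at about 59% in these data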;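 note: 0% = DMSO wells with substrate and 100% = DMSO wells lacking glucose-6-phosphate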
ZTA counter = ZTA (EBV) inhibition in EBNA-1 counter-screen. ZTA-DNA binding, fluorescence polarization. inhibition, % at 11 µM. actives 0.15% (n = 320,000). P03206; in the data active = inhibition above about 33%
Target sequence (P03206 whole entry, looked up): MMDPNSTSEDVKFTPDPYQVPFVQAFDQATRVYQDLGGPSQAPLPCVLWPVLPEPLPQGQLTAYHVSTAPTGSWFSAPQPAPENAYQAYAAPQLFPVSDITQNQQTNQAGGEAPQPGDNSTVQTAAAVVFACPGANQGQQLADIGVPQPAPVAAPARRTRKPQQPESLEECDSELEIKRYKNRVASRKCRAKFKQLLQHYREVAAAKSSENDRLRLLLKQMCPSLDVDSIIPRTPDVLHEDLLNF
M18AAP inhibitor = PfM18AAP enzyme inhibition. inhibition, % at 7.35 µM. recombinant PfM18AAP, H-Glu-NHMec fluorogenic cleavage. actives 1.2% (n = 290,000);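 active = inhibition above the campaign mean inhibition over all tested compounds plus 3 SD, cut at about 28% in these data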;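 note: 0% = plate median of test compound wells and 100% = 2 mM ZnCl2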
EBNA-1 inh = blocks EBNA-1 binding to DNA. inhibition, % at 14.8 µM. actives 0.34% (n = 300,000). AID 1950. EBNA-1 DNA binding, fluorescence polarization; in the data active = inhibition above about 28%
UBC13 inh = inhibitors of human UBC13 polyubiquitin chain formation; P61088; TR-FRET; actives 0.47% (n = 330,000); inhibition, % at 20 µM; in the data active = inhibition above about 45%, passing the limit was not always enough
Target sequence (P61088 whole entry, looked up): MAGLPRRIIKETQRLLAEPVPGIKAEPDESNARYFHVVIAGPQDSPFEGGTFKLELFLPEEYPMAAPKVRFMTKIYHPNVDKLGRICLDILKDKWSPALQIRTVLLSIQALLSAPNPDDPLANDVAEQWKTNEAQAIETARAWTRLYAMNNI
Apaf-1 inh conf2 = Apaf-1 inhibition, single-dose confirmed; reconstituted apoptosome, caspase-3 DEVD-Rh110 fluorescence; shares compounds with Apaf1 inhib; inhibition, % at 20 µM; actives 25% (n = 1,800); AID 504614;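 active = mean inhibition of at least 40% at 20 µM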;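 note: plate controls were DMSO wells for no effect and DEVD-CHO caspase inhibitor control wells for full effect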
Rh110 interf inh = counter-screen for Apaf-1 inhibitors: fluorescence interference; shares compounds with Apaf1 inhib; Rh110 fluorescence interference, quenched caspase reaction; activation (fluorescence interference), % at 20 µM; 1,800 tested, under 10 active; AID 504615;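 active = signal rise of 40% or more at 20 µM, treated as a fluorescence artifact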
Fluor interf inh = counter-screen for Apaf-1 inhibitors: fluorescence interference, dose response; shares compounds with Apaf1 inhib; fluorescence interference counterscreen, Apaf-1 assay format; IC50, µM; 460 tested, under 10 active; AID 588538; call rule not given here
PfGluPho conf = PfG6PD inhibition, single-dose confirmed. shares compounds with PfG6PD inh. recombinant PfGluPho, NADPH-diaphorase-resazurin fluorescence. inhibition, % at 20 µM. actives 34% (n = 2,400);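 active = inhibition of at least 50% at 20 µM in any single replicate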;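 note: 0% = DMSO with substrate and 100% = DMSO lacking glucose-6-phosphate substrate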
Diaphorase 10uM = inhibits diaphorase or oxidizes, flagging false PfG6PD hits. shares compounds with PfG6PD inh. diaphorase-coupled resazurin reduction, fluorescence, NADPH 10 uM. inhibition, % at 20 µM. actives 39% (n = 820);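 active = average inhibition reaching 50% or more with the compound at 20 µM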;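 note: resorufin red fluorescence formed as diaphorase reduces resazurin using NADPH; 0% = DMSO with enzyme and 100% = DMSO without enzyme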
Diaphorase 30uM = inhibits diaphorase or oxidizes, flagging false PfG6PD hits. Diaphorase/resazurin coupled assay, resorufin fluorescence, 30 uM NADPH. inhibition, % at 20 µM. AID 504863. shares compounds with PfG6PD inh. actives 29% (n = 820);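 active = inhibition averaging 50% or more, tested at 20 µM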;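 note: 0% = DMSO with enzyme and 100% = DMSO wells lacking diaphorase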
* hit, by the source's call; ? = inconclusive; . = no result given; ! = not active in a repeat.

SMILES	Apaf1 inhib	PfG6PD inh	ZTA counter	M18AAP inhibitor	EBNA-1 inh	UBC13 inh	Apaf-1 inh conf2	Rh110 interf inh	PfGluPho conf	others
O=[N+]([O-])c1ccc(C=Nc2cccc3ccccc23)s1	68.1*	70.8*	0.1	3.2	1.6	-22.8	9.9	-0.6	17.8
CCCS(=O)(=O)N1CCCC(C(=O)Oc2ccc(OC)cc2)C1 (stereo unspecified)	5.4	-0.4	12.0	-6.2	-1.0	-1.2	.	.	.
CCOc1ccc2nc3cc(NCc4ccc(OC)cc4)ccc3c(N)c2c1	96.5*	67.2*	101.0*	17.4	13.1	38.4	82.5*	-3.6	29.8	Fluor interf inh=>100
O=C1C(c2ccccc2)=[N+]([O-])c2ccccc21	85.3*	61.0*	-10.9	.	-3.3	-75.5	87.3*	1.5	11.6	Fluor interf inh=>100
CCn1c(=O)c2cc(C(=O)N(C)c3cc(C)ccc3OC)sc2c2ccccc21	53.4*	4.2	-0.3	-1.4	-24.6	-1.4	26.0	7.0	.
COc1cc(N)c(Cl)cc1C(=O)OCC(=O)Nc1cccnc1Cl	5.7	4.7	-1.1	.	18.5	0.8	.	.	.
Cc1cccc(C(=O)OC(C)C(=O)NCC2CCCCC2)c1O (stereo unspecified)	-5.8	2.9	-11.4	.	.	?	.	.	.
Cc1cc(=O)oc2c(CN(C)Cc3ccccc3)c(O)ccc12	-2.0	2.1	-17.1	13.1	4.5	17.1	.	.	.
Cc1cc(C)c(S(=O)(=O)/N=C2/C=C(SCC(=O)O)C(=O)c3ccccc32)cc1C	72.4*	106.5*	.	-13.1	.	-56.8	55.1*	-1.6	94.8*	Fluor interf inh=>100;Diaphorase 10uM=48.4;Diaphorase 30uM=36.4
COc1ccc(-n2c(C)cc(/C=N/Nc3nnc(C)n3N)c2C)cc1	52.6*	65.9*	-14.8	48.0*	2.4	-6.6	1.2	0.4	44.0
O=C(COC(=O)CC1SC(N2CCCC2)=NC1=O)Nc1c(F)c(F)c(F)c(F)c1F (stereo unspecified)	1.9	-14.0	1.1	.	.	-2.4	.	.	.
COc1ccc(C(=O)Nn2c(SCC(=O)NC3CCCC3)nc3ccccc3c2=O)cc1	7.9	-38.1	-5.5	-13.0	-3.5	43.7	.	.	.
CN(C)c1ncc(C2=C(Cl)C(=O)C(N3CCCC3)=C(Cl)C2=O)s1	83.0*	90.8*	10.7	22.8	1.3	-57.4	42.0*	2.9	97.8*	Fluor interf inh=>100;Diaphorase 10uM=35.1;Diaphorase 30uM=29.8
COc1cccc(C(=O)Nc2nnc(Cc3ccc(OC)c(OC)c3)s2)c1	-10.0	13.0	15.7	-3.6	3.0	-4.5	.	.	.
CN(C(=S)Nc1ccc(SC(F)F)cc1)c1ccc(O)cc1	69.9*	69.8*	3.4	22.4	8.6	9.7	5.4	1.7	-16.8
COc1ccc(C(=O)Nc2nc3c(s2)Cc2cc(OC)ccc2-3)cc1	96.6*	33.5	17.0	-0.7	-6.7	-51.9	59.0*	4.2	.	Fluor interf inh=>100
CC1CCCC(C)N1CCCNC(=O)c1cc2c(s1)-c1ccccc1OC2 (stereo unspecified)	8.2	-5.8	8.4	2.5	0.2	34.4	.	.	.
CCN1CCN(C(=O)CN(CC)S(=O)(=O)c2ccc(F)cc2)CC1	-19.2	15.4	-16.5	1.2	0.1	9.1	.	.	.
Oc1ccc(/C=N/Nc2cc(N3CCOCC3)nc(N3CCOCC3)n2)cc1	10.9	-2.9	-1.9	8.6	-6.3	-27.5	.	.	.
COc1ccc(NC(=O)CCn2c(=S)[nH]c3ccccc3c2=O)cc1	85.7*	-12.2	-4.4	12.5	-5.6	0.6	6.6	4.8	.
S=C(Nc1ccc2nsnc2c1)N1CCCCCC1	92.6*	3.8	-1.1	9.6	-7.5	-47.1	11.8	4.6	.
C=CC[C@@H](Cc1ccc(F)cc1)C(=O)OC[C@H]1CCCN1C(=O)[C@@H](CC=C)CC(=O)N[C@@H](CO)Cc1ccccc1	28.4	13.8	.	.	.	29.2	.	.	.
COc1cc(NC(=S)NCCCN2CCOCC2)cc(OC)c1OC	-4.6	4.0	-7.4	-9.7	-19.1	-2.3	.	.	.
Cc1cnc(NC(=O)CSc2nnc(COc3ccccc3)o2)s1	-5.3	-17.7	-3.3	27.0	-2.3	-0.2	.	.	.
CC1(C)Cc2ccccc2C2=NNC(=O)C2=N1	62.1*	108.4*	-3.4	0.6	-0.8	-53.3	63.9*	2.9	93.5*	Fluor interf inh=>100;Diaphorase 10uM=92.8*;Diaphorase 30uM=92.5*
SMILES	Apaf1 inhib	PfG6PD inh	ZTA counter	M18AAP inhibitor	EBNA-1 inh	UBC13 inh	Apaf-1 inh conf2	Rh110 interf inh	PfGluPho conf	others
COC(=O)c1cc(C)nc2c1C(=O)C(=O)C=C2N1CCOCC1	98.5*	105.4*	57.1*	5.5	-0.9	-202.4	100.2*	4.4	101.2*	Fluor interf inh=>100;Diaphorase 10uM=98.5*;Diaphorase 30uM=103.3*
COCCCC/C(=N\OCCN)c1ccc(C(F)(F)F)cc1	99.0*!	-20.7	-4.8	-0.1	2.1	-2.2	2.7	-2.7	.
CN1CCN(NC(=O)Nc2ccc([N+](=O)[O-])cc2)CC1	1.6	15.1	-13.0	1.8	3.9	-4.3	.	.	.
O=C1C(=O)c2c(C(=O)c3ccccc3)coc2-c2ccccc21	55.2*	116.7*	-1.4	9.5	1.4	-62.1	35.7	14.1	106.6*	Diaphorase 10uM=94.2*;Diaphorase 30uM=99.6*
O=C1CC(c2ccc(O)c(O)c2)Oc2cc(O)cc(O)c21 (stereo unspecified)	-7.8	-30.5	12.7	.	2.4	16.5	.	.	.
CCCCCCCCCn1c2c(c(=N)c3c1CCC3)CCCC2	51.1*	0.2	.	5.3	.	41.3	19.6	9.2	.
CCCC(=O)N(CCN1CCOCC1)c1nc2c(C)ccc(C)c2s1	16.1	12.7	-6.3	0.0	-7.7	39.5	.	.	.
Cc1ccc(NCCCn2ccc(NC(=O)OCc3ccccc3)nc2=O)cc1C	.	29.8	.	.	.	.	.	.	.
O=C(NNC(=O)c1ccccc1F)c1ccc(S(=O)(=O)N2CCCCC2)cc1	4.0	-0.8	.	.	.	5.8	.	.	.
Cc1cc(C(=O)N/N=C2\CC(=O)c3ccccc32)c(C)n1-c1ccc(F)cc1	68.9*	1.7	9.9	10.6	8.6	-14.3	22.2	-1.6	.
CCOC(=O)[C@H]1[C@H]2COc3ccc(Cl)cc3[C@@H]2N2C(=O)[C@@H](CO)NC(=O)[C@@]12C	2.2	-21.4	.	.	.	-1.9	.	.	.
C=CCOc1ccc(/C=C(\C#N)C(=O)Nc2ccccn2)cc1	5.7	-11.0	0.9	4.0	-1.3	6.5	.	.	.
COC(=O)c1ccc(OC(=O)c2ccncc2)cc1O	-3.7	1.8	1.3	8.4	6.8	23.5	.	.	.
